# Test results reported in ChEMBL document CHEMBL4342509, “New 8-Nitroquinolinone Derivative Displaying Submicromolar in Vitro Activities against Both Trypanosoma brucei and cruzi” (ACS Med Chem Lett, 2020).
# How the values were obtained:
# [1] = system: Trypanosoma brucei brucei; test: Antitrypanosomal activity against Trypanosoma brucei brucei AnTat 1.9 trypomastigotes assessed as reduction in parasite viability incubated for 69 hrs by Alamar Blue dye based assay; format: functional, organism-based; settings: AnTat 1.9, 69 h
# In short: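 Bloodstream AnTat 1.9 parasites grown at 37°C, 5% CO₂ in MEM with Earle's salts (Baltz-type) plus 0.5 mM mercaptoethanol, 1.5 mM L-cysteine, 0.05 mM bathocuproine sulfate and 20% heat-inactivated horse serum. EC50 from nonlinear regression, three independent experiments in duplicate.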
# Leishmania infantum = test: Antileishmanial activity against Leishmania infantum MHOM/MA/67/ITMAP-263 axenic amastigotes expressing luciferase plasmid assessed as reduction in parasite viability incubated for 48 hrs by Steady Glow reagent based luminescence assay; format: functional, organism-based; settings: MHOM/MA/67/ITMAP-263, 48 h
# HepG2 [2] = test: Cytotoxicity against human HepG2 cells assessed as reduction in cell viability incubated for 72 hrs by MTT assay; format: cell-based; settings: hepg2, 72 h
# [3] = Selectivity index, ratio of CC50 for human HepG2 cells to EC50 for Trypanosoma brucei brucei trypomastigotes AnTat 1.9; format: toxicity; settings: read-out: Ratio CC50/EC50
# [4] = Electrochemical behavior of the compound assessed as redox potential corrected toward normal hydrogen electrode by cyclic voltammetry
# [5] = Toxicity in Swiss mouse assessed as lesions on kidney at 25 mg/kg, po administered once daily for 5 days; format: organism-based; settings: in vivo, 120 h
# [6] = Thermodynamic solubility of the compound in phosphate buffer at pH 7.4 by shake flask method; format: physicochemical
# In short: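 Shake-flask test, miniaturised: 10 µL of a 50 mM stock in 990 µL phosphate buffer pH 7.4 (ionic strength 50 mM), n=4. Shaken 24 h at room temperature, then centrifuged 12,225 × g for 5 min. Supernatant mixed 1:1 with acetonitrile and read by UV spectrophotometry at compound λmax. Quantified against a three-point calibration (0, 25, 50 µM).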
# [7] = system: Trypanosoma brucei brucei; test: Antitrypanosomal activity against bloodstream form of wild type Trypanosoma brucei brucei S427 trypomastigotes assessed as inhibition of parasite growth; format: functional, organism-based
# [8] = Permeability of the compound in pH 7.4 Prisma HT buffer at 100 uM incubated for 4 hrs by PAMPA-BBB assay method; format: ADME; settings: read-out: permeability
# Leishmania donovani [9] = test: Selectivity index, ratio of EC50 for wild type Leishmania donovani BOB (MHOM/SD/62/1S-CL2D) promastigotes to EC50 for Leishmania donovani BOB (MHOM/SD/62/1S-CL2D) promastigotes overexpressing NTR1; format: functional
# Leishmania donovani [10] = test: Antileishmanial activity against wild type Leishmania donovani BOB (MHOM/SD/62/1S-CL2D) promastigotes assessed as inhibition of parasite growth incubated for 72 hrs by resazurin dye based assay; format: functional, organism-based
# In short: (§1)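 LdBOB promastigotes grown at 26 °C in modified M199; NTR1- or NTR2-overexpressing lines kept under nourseothricin (100 µg/mL). Triplicate cultures seeded at 5×10^4 parasites/mL with drug for 72 h; 50 µM resazurin added, fluorescence (ex 528/em 590 nm) read after a further 4 h.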
# [11] = Toxicity in Swiss mouse assessed as lesions on liver at 25 mg/kg, po administered once daily for 5 days; format: organism-based; settings: in vivo, 120 h
# [12] = Microsomal stability in CD-1 mouse liver microsomes in presence of NADP measured up to 40 mins by LC-MS analysis; format: ADME, Microsome
# In short: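 Compound incubated in duplicate with female CD-1 mouse microsomes at 37°C in 50 mM phosphate pH 7.4. Cofactors: 5 mM MgCl₂, 1 mM NADP, 0.4 U/mL G6PDH and 5 mM glucose-6-phosphate. […] Propranolol reference.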
# Leishmania donovani [13] = test: Antileishmanial activity against Leishmania donovani BOB (MHOM/SD/62/1S-CL2D) promastigotes overexpressing NTR2 assessed as inhibition of parasite growth incubated for 72 hrs by resazurin dye based assay; format: functional, organism-based; in short: as §1
# Leishmania donovani [14] = test: Antileishmanial activity against Leishmania donovani BOB (MHOM/SD/62/1S-CL2D) promastigotes overexpressing NTR1 assessed as inhibition of parasite growth incubated for 72 hrs by resazurin dye based assay; format: functional, organism-based; in short: as §1
# HepG2 [15] = test: Genotoxicity in human HepG2 cells assessed as induction of DNA damage at 1 to 10 uM incubated for 2 to 72 hrs by alkaline comet assay; format: toxicity, cell-based; settings: hepg2, 10 µM
# In short: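 Cells embedded in 0.7% low-melting agarose on film. Alkaline electrophoresis at pH >13, 24 min at 0.8 V/cm, then neutralised, ethanol-fixed and SYBR Gold stained. % tail DNA is the median of 100 cells (two deposits); 1 mM MMS positive control; three independent experiments.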
# [16] = Toxicity in Swiss mouse assessed as apathy occurence at 50 mg/kg, po administered once daily for 5 days measured for 1 hr; format: organism-based; settings: in vivo
# [17] = Toxicity in Swiss mouse assessed as lesions on brain at 25 mg/kg, po administered once daily for 5 days; format: organism-based; settings: in vivo, 120 h
# [18] = Toxicity in Swiss mouse assessed as lesions on lung at 25 mg/kg, po administered once daily for 5 days; format: organism-based; settings: in vivo, 120 h
# Trypanosoma cruzi = test: Antitrypanosomal activity against Trypanosoma cruzi CL Brener amastigotes infected in African green monkey Vero cells assessed as reduction in parasite growth incubated for 120 hrs at 24 hrs post-infection and measured on day 6 post-infection by hemocytometer based light microscopy; format: functional, organism-based
# In short: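 Compounds, 2–4-fold serial dilutions over 0,1–25 µM final, applied for 120 h at 37°C. On day 6, released trypomastigotes pooled, centrifuged and counted by haemocytometer. EC50 by nonlinear regression; two experiments, triplicate wells.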
# [19] = system: Trypanosoma brucei brucei; test: Antitrypanosomal activity against blood stream form of Trypanosoma brucei brucei S427 trypomastigotes overexpressing NTR assessed as inhibition of parasite growth; format: functional, organism-based
# [20] = Toxicity in Swiss mouse assessed as lesions on heart at 25 mg/kg, po administered once daily for 5 days; format: organism-based; settings: in vivo, 120 h
# [21] = system: Trypanosoma brucei brucei; test: Selectivity index, ratio of EC50 for bloodstream form of wild type Trypanosoma brucei brucei S427 trypomastigotes to EC50 for blood stream form of Trypanosoma brucei brucei S427 trypomastigotes overexpressing NTR; format: functional
# [22] = Half life in Swiss mouse at 25 mg/Kg, po measured up to 24 hrs by LCMS analysis; format: ADME, organism-based; settings: in vivo
# In short: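 Female Swiss mice, 8 weeks old, n=4, given a suspension by oral gavage at 25 mg/kg. Tail blood (100 µL, heparin) drawn at 0.5, 1, 3, 6, 9, 12 and 24 h. Samples extracted with ACN containing megalol internal standard plus QuEChERS salts. Analysed by LC-MS/MS (C8 column, negative ESI, MRM); calibration 10–1,000 ng/ml, LLOQ 10 ng/ml.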
# [23] = Toxicity in orally dosed Swiss mouse administered once daily for 5 days; format: organism-based; settings: in vivo, po
# Plasma proteins = test: Plasma protein binding incubated for 4 hrs by LCMS analysis
smiles,measurement,setting,value
O=c1[nH]c2c([N+](=O)[O-])cc(C#CCCCO)cc2cc1Cl,EC50,[1],0.85 µM
same,EC50,Leishmania infantum,10.1 µM
same,CC50,HepG2 [2],32.7 µM
same,selectivity ratio,[3],38
O=c1ccc2cc(Br)cc([N+](=O)[O-])c2[nH]1,EC50,[1],0.07 µM
same,EC50,Leishmania infantum,11.6 µM
same,CC50,HepG2 [2],27.9 µM
same,Activity,[4],-0.4 V
same,selectivity ratio,[3],399
O=c1[nH]c2c([N+](=O)[O-])cc(Br)cc2cc1Cl,EC50,[1],0.012 µM
same,Activity,[5],Non-Toxic
same,Therm_solubility,[6],21.7 µM
same,EC50,[7],0.3 µM
same,"Papp at 4 h, 100 µM",[8],40.5 ×10⁻⁶ cm/s
same,Ratio EC50,Leishmania donovani [9],16
same,EC50,Leishmania donovani [10],4.7 µM
same,EC50,Leishmania infantum,6.7 µM
same,Activity,[11],Non-Toxic
same,t1/2,[12],> 40 min
same,EC50,Leishmania donovani [13],2.9 µM
same,EC50,Leishmania donovani [14],0.3 µM
same,Activity,HepG2 [15],Non-Toxic
same,CC50,HepG2 [2],18.1 µM
same,Activity,[16],Toxic
same,Activity,[17],Non-Toxic
same,Activity,[18],Non-Toxic
same,Activity,[4],-0.37 V
same,EC50,Trypanosoma cruzi,0.5 µM
same,EC50,[19],0.02 µM
same,Activity,[20],Non-Toxic
same,Ratio EC50,[21],15
same,t1/2,[22],174 min
same,NOAEL at 120 h,[23],25 mg/kg
same,selectivity ratio,[3],1510
same,Activity,Plasma proteins,99%
COc1ccc2cc(C(F)(F)F)cc([N+](=O)[O-])c2n1,EC50,[1],20.9 µM
same,EC50,Leishmania infantum,> 100 µM
same,CC50,HepG2 [2],> 100 µM
same,Activity,[4],-0.75 V
same,selectivity ratio,[3],> 5
C[C@@H]1[C@H](O)[C@@H](C)/C=C/C=C/C=C/C=C/C=C/C=C/C=C/[C@H](O[C@@H]2O[C@H](C)[C@@H](O)[C@H](N)[C@@H]2O)C[C@@H]2O[C@](O)(C[C@@H](O)C[C@@H](O)[C@H](O)CC[C@@H](O)C[C@@H](O)CC(=O)O[C@H]1C)C[C@H](O)[C@H]2C(=O)O [AMPHOTERICIN B],EC50,Leishmania infantum,0.06 µM
O=c1[nH]c2c([N+](=O)[O-])cc(Br)cc2cc1Br,EC50,[1],0.05 µM
same,EC50,Leishmania infantum,6.5 µM
same,CC50,HepG2 [2],16.6 µM
same,Activity,[4],-0.37 V
same,selectivity ratio,[3],332
O=C(O)c1ccc(-c2cc3cc(Br)cc([N+](=O)[O-])c3[nH]c2=O)cc1,EC50,[1],0.2 µM
same,EC50,[7],4 µM
same,"Papp at 4 h, 100 µM",[8],1.27 ×10⁻⁶ cm/s
same,EC50,Leishmania donovani [10],2 µM
same,EC50,Leishmania infantum,8 µM
same,t1/2,[12],> 40 min
same,EC50,Leishmania donovani [13],2.1 µM
same,EC50,Leishmania donovani [14],1.3 µM
same,CC50,HepG2 [2],60.4 µM
same,Activity,[4],-0.4 V
same,EC50,[19],0.1 µM
same,Ratio EC50,[21],40
same,selectivity ratio,[3],302
O=c1[nH]c2c([N+](=O)[O-])cc(Cl)cc2cc1Cl,EC50,[1],0.1 µM
same,EC50,Leishmania infantum,6.2 µM
same,CC50,HepG2 [2],24.3 µM
same,Activity,[4],-0.37 V
same,selectivity ratio,[3],243
CC1CS(=O)(=O)CCN1/N=C/c1ccc([N+](=O)[O-])o1 (configuration not stated) [NIFURTIMOX],EC50,[7],1.9 µM
same,EC50,[19],0.6 µM
Cc1ccc(C(=O)Nc2ccc(S(=O)(=O)O)c3cc(S(=O)(=O)O)cc(S(=O)(=O)O)c23)cc1NC(=O)c1cccc(NC(=O)Nc2cccc(C(=O)Nc3cc(C(=O)Nc4ccc(S(=O)(=O)O)c5cc(S(=O)(=O)O)cc(S(=O)(=O)O)c45)ccc3C)c2)c1 [SURAMIN],EC50,[1],0.03 µM
same,CC50,HepG2 [2],> 100 µM
same,selectivity ratio,[3],> 3330
O=c1ccc2cc(C(F)(F)F)cc([N+](=O)[O-])c2[nH]1,EC50,[1],1.7 µM
same,EC50,Leishmania infantum,18.5 µM
same,CC50,HepG2 [2],41.3 µM
same,Activity,[4],-0.39 V
same,selectivity ratio,[3],24
O=c1[nH]c2ccc(C(F)(F)F)cc2cc1Br,EC50,[1],> 50 µM
same,EC50,Leishmania infantum,> 100 µM
same,CC50,HepG2 [2],> 100 µM
